According to article PMC8928501 (ACS Omega, 2022):

Target: human transferrin (Tf) (Homo sapiens, UniProt P02787)
Assay: isothermal titration calorimetry
Assay type: binding
Summary of the method: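 Human transferrin in the sample cell, stated as 25 μM in one place and 20 μM in another; dialyzed and degassed before loading. Test compound at 200 μM in the syringe, added by automated titration after an initial dummy injection. Binding isotherm fitted to a two-site model to obtain the thermodynamic parameters.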

Sequence of human transferrin (Tf) (P02787 20-698): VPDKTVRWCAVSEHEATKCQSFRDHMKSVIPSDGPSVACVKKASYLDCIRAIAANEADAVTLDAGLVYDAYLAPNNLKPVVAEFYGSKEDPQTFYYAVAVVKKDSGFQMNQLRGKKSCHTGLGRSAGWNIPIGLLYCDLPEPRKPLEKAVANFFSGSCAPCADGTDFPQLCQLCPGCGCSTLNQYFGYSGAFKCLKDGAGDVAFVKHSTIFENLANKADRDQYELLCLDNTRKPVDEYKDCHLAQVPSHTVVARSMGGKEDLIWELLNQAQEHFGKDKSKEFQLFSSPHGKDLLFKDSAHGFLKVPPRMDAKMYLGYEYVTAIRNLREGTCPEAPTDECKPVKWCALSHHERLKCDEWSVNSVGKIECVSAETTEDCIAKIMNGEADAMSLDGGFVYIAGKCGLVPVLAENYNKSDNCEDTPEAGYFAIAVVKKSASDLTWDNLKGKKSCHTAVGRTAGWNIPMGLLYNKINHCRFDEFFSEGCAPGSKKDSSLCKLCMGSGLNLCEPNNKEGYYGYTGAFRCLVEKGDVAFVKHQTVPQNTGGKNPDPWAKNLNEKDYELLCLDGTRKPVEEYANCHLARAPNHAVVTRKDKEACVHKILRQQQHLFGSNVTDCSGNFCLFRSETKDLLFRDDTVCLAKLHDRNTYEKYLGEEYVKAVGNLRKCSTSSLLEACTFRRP

Kd: 6.9 µM
Structure (SMILES): CNCCC(Oc1ccc(C(F)(F)F)cc1)c1ccccc1 (stereo not shown) [Fluoxetine]
